Experimental data published in ChEMBL document CHEMBL2177039, “Identification of a chemical probe for bromo and extra C-terminal bromodomain inhibition through optimization of a fragment-derived hit” (J Med Chem, 2012).

What was measured:
[1] = target: Bromodomain-containing protein 4 (Homo sapiens, UniProt O60885); assay: Inhibition of BRD4 isoform 1 by AlphaScreen assay
Procedure, shortened: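 His-tagged bromodomain protein preincubated 30 min at room temperature with compound in 50 mM HEPES, 100 mM NaCl, 0.1% BSA, pH 7.4, plus 0.05% CHAPS; biotinylated peptide added for a further 30 min; streptavidin donor and nickel chelate acceptor beads (25 µg/ml each) then added, 60 min in the dark.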

[2] = tested on: Liver microsomes; assay: Half life in rat liver microsomes; assay type: ADME, Microsome
[3] = target: T1, CREB-binding protein (Homo sapiens, UniProt Q92793); assay: Binding affinity to CREBBP by SPR method
[4] = Tmax in mouse at 2 mg/kg, sc; assay type: ADME, organism-based; parameters: dose 2 mg/kg, route subcutaneous; conditions: in vivo
[5] = target: Histone acetyltransferase KAT2B (Homo sapiens) (UniProt Q92831); assay: Binding affinity to PCAF assessed as change in melting temperature at 10 uM by thermal shift assay
[6] = Oral bioavailability […] in rat at 2 mg/kg; assay type: ADME, organism-based; conditions: in vivo
[7] = Cmax in mouse at 2 mg/kg, sc; assay type: ADME, organism-based; parameters: dose 2 mg/kg, route subcutaneous; conditions: in vivo
[8] = target: Protein polybromo-1 (Homo sapiens) (UniProt Q86U86); assay: Binding affinity to pb1 isoform 5 assessed as change in melting temperature at 10 uM by thermal shift assay
[9] = target: Bromodomain-containing protein 3 (Homo sapiens) (UniProt Q15059); assay: Binding affinity to BRD3 isoform 2 assessed as change in melting temperature at 10 uM by thermal shift assay
[10] = tested on: PBMC; assay: Inhibition of LPS-induced IL6 production in human PBMC by ELISA; assay type: functional, cell-based
Procedure, shortened: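 Mononuclear cells washed in Ca/Mg-free PBS, then RPMI + 5% FBS; plated at 2E5 cells/well. Compound added at 0.1% DMSO final and preincubated 30 min; stimulated with ultrapure LPS O111:B4 at 0.5 ng/ml final. Supernatants collected after 20 h; cytokines measured by multiplex ELISA.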

[11] = Protein binding in rat plasma; assay type: ADME, cell-free; conditions: read-out: PPB (converted)
[12] = Half life in rat at 1 mg/kg, iv; assay type: ADME, organism-based; parameters: dose 1 mg/kg, route intravenous; conditions: in vivo
[13] = target: Bromodomain-containing protein 3 (Homo sapiens) (UniProt Q15059); assay: Binding affinity to BRD3 isoform 1 assessed as change in melting temperature at 10 uM by thermal shift assay
[14] = Drug concentration in rat gut at 1 mg/kg, iv measured 7 hrs post dose; assay type: ADME, organism-based; parameters: dose 1 mg/kg, route intravenous; conditions: read-out: Drug uptake
[15] = Half life in mouse at 2 mg/kg, sc; assay type: ADME, organism-based; parameters: dose 2 mg/kg, route subcutaneous; conditions: in vivo
[16] = Volume of distribution in rat at 1 mg/kg, iv; assay type: ADME, organism-based; parameters: dose 1 mg/kg, route intravenous; conditions: in vivo
[17] = target: Bromodomain testis-specific protein (Homo sapiens) (UniProt Q58F21); assay: Binding affinity to BRDT isoform 1 assessed as change in melting temperature at 10 uM by thermal shift assay
[18] = target: Bromodomain adjacent to zinc finger domain protein 2B (Homo sapiens) (UniProt Q9UIF8); assay: Binding affinity to BAZ2B assessed as change in melting temperature at 10 uM by thermal shift assay
[19] = Plasma clearance in rat at 1 mg/kg, iv; assay type: ADME, organism-based; parameters: dose 1 mg/kg, route intravenous
[20] = target: Bromodomain-containing protein 2 (Homo sapiens) (UniProt P25440); assay: Binding affinity to BRD2 isoform 2 assessed as change in melting temperature at 10 uM by thermal shift assay
[21] = target: Bromodomain-containing protein 2 (Homo sapiens) (UniProt P25440); assay: Binding affinity to BRD2 isoform 1 assessed as change in melting temperature at 10 uM by thermal shift assay
[22] = target: T1, CREB-binding protein; assay: Binding affinity to CREBBP assessed as change in melting temperature at 10 uM by thermal shift assay
Target sequence in this assay (Q92793 2-2442 limits assumed): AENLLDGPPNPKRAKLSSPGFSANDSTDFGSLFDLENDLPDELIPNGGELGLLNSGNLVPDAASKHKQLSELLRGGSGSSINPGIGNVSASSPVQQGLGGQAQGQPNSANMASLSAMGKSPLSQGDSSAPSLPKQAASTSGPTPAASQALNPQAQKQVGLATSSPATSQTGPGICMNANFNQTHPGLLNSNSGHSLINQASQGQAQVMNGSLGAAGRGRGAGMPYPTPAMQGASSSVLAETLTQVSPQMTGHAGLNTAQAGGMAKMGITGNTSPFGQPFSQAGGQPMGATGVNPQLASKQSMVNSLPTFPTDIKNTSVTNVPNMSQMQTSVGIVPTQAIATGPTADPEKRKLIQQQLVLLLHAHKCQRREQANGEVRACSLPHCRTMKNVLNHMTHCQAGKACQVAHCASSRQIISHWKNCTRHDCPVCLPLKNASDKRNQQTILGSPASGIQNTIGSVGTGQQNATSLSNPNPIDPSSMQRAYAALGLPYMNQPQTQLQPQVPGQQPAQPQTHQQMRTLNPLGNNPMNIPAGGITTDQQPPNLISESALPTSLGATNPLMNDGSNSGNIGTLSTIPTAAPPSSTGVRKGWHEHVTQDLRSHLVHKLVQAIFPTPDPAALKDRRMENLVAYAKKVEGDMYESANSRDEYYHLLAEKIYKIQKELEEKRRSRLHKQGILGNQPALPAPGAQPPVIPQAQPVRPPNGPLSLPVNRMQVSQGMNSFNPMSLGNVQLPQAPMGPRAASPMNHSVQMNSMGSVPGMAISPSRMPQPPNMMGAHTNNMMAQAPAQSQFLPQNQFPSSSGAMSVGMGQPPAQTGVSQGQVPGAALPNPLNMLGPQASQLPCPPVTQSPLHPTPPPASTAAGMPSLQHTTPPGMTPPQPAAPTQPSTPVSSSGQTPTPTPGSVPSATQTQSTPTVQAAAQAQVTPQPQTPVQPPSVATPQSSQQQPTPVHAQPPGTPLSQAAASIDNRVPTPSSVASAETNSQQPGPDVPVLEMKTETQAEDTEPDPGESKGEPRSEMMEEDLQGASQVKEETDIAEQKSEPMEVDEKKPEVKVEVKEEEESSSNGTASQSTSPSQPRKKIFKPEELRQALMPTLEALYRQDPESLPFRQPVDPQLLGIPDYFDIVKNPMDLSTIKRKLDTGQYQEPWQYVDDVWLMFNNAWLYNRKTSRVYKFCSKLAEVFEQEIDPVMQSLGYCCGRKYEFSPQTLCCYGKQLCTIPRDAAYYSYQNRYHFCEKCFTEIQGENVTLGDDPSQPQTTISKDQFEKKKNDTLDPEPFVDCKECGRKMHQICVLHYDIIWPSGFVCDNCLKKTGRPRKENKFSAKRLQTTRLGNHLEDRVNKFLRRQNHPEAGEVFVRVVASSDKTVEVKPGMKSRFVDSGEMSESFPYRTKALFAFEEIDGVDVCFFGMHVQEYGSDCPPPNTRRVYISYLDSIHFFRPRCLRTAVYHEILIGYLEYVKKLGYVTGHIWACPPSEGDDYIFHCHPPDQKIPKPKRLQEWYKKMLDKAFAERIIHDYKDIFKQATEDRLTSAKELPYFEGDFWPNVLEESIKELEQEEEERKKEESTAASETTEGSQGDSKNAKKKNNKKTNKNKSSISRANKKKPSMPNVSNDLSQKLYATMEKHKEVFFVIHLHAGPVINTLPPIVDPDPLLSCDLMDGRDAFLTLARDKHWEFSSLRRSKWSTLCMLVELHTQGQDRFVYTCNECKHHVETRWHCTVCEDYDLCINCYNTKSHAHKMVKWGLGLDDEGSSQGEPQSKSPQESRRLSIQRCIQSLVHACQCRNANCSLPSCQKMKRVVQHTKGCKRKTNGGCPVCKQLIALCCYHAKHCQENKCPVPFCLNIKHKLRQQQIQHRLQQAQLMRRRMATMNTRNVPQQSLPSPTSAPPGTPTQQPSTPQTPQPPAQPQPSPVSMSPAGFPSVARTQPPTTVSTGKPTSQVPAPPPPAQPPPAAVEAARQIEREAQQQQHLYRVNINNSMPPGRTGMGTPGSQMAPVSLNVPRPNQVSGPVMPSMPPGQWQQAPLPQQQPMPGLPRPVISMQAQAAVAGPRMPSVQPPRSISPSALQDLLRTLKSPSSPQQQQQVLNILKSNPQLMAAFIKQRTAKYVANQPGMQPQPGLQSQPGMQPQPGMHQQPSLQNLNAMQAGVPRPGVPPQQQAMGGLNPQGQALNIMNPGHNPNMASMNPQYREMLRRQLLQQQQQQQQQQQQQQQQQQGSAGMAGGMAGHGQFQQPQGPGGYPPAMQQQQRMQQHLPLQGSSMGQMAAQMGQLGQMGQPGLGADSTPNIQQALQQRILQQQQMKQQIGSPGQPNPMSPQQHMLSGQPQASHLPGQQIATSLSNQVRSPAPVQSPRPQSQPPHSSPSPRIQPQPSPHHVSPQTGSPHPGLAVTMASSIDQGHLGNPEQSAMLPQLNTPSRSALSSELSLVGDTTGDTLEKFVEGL

Sequence of Bromodomain-containing protein 3 (Homo sapiens) (Q15059 2-726 limits assumed): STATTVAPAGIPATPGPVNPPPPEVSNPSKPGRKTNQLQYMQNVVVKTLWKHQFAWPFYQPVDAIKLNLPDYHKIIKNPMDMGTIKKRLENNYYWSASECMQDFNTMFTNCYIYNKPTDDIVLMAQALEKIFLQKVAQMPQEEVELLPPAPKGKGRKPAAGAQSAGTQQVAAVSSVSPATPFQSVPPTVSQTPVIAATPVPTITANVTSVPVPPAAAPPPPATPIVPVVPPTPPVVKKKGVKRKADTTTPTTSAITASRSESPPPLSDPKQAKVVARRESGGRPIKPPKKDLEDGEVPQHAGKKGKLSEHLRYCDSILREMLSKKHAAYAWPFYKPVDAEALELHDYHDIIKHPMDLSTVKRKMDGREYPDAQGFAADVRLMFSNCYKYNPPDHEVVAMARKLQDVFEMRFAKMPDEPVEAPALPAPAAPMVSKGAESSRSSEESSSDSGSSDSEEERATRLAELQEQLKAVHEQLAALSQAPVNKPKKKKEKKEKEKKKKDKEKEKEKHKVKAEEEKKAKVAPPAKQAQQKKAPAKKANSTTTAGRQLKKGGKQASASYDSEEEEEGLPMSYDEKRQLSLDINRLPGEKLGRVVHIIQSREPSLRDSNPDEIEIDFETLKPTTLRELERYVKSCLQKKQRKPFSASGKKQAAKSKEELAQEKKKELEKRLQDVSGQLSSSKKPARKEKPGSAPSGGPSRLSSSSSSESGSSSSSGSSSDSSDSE
Sequence of Bromodomain-containing protein 2 (Homo sapiens) (P25440 whole entry, looked up, canonical isoform): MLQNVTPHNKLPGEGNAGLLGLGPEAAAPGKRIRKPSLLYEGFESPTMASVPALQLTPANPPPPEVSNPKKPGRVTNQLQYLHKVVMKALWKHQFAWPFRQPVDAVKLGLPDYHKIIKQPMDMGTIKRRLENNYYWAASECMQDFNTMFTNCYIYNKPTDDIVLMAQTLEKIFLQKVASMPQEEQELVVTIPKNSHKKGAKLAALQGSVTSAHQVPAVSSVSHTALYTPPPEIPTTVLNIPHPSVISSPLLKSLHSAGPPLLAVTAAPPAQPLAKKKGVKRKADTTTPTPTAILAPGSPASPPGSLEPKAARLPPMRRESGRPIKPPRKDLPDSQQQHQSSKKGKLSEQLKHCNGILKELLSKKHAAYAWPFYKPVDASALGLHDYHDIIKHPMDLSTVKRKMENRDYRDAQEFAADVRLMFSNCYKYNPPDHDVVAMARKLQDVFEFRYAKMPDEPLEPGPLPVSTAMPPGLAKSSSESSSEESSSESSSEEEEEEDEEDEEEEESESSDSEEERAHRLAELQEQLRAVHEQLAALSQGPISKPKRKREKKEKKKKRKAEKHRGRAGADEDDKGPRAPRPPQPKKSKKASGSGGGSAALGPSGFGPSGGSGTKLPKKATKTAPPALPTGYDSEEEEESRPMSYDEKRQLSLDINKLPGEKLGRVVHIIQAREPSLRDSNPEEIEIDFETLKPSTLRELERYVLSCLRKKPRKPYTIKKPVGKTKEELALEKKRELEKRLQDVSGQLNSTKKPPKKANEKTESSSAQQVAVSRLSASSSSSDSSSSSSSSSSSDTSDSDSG
Sequence of Histone acetyltransferase KAT2B (Homo sapiens) (Q92831 whole entry, looked up): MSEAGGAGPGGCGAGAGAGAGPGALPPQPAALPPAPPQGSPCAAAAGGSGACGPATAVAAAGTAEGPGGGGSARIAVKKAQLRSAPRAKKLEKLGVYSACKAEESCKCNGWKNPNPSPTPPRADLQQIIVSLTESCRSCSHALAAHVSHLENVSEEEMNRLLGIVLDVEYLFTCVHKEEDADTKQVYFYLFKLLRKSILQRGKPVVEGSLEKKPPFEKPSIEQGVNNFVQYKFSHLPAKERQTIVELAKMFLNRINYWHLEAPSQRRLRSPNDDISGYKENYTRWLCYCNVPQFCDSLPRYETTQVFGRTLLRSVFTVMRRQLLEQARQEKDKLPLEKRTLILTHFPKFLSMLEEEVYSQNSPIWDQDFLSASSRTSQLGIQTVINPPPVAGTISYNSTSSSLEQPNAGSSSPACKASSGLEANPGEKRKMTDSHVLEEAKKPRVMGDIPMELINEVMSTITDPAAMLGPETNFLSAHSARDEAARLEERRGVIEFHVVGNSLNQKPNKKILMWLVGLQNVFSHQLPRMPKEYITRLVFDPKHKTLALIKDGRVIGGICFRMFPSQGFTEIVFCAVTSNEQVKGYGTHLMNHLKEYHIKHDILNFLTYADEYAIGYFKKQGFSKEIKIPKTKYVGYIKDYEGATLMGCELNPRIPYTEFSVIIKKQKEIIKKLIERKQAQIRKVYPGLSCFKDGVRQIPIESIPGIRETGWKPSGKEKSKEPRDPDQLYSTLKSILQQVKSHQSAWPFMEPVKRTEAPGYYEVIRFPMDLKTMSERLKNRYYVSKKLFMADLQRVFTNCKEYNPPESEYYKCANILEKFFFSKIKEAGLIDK

Question: Which IC50 [1] does the source give for `Cc1ccc(S(=O)(=O)Nc2ccc3c(c2)CN(C)C(=O)N3)cc1` here?
Answer: The IC50 was 390 nM.

Question: What does the source list for `COc1ccccc1S(=O)(=O)Nc1ccc2c(c1)CN(C)C(=O)N2`?
Answer: t1/2 [2]: > 120 min; Kd [3]: 49 µM; Tmax [4]: 1 h; ΔTm [5]: 0.81 °C; bioavailability [6]: 32%; Cmax [7]: 58 ng/mL; ΔTm [8]: 0.83 °C; ΔTm [9]: 5.45 °C; EC50 [10]: 1890 nM; fraction unbound [11]: 0.31; half-life [12]: 60 min; ΔTm [13]: 5.24 °C; concentration at 7 h [14]: 62 ng/mL; half-life [15]: 120 min; Vd [16]: 1 L/kg; ΔTm [17]: 2.08 °C; ΔTm [18]: 0.3 °C; clearance [19]: 18 mL/min/kg; ΔTm [20]: 5.32 °C; ΔTm [21]: 4.61 °C; ΔTm [22]: 1.7 °C

Question: Which IC50 [1] does the source give for `CN1Cc2cc(NS(=O)(=O)c3ccccc3)ccc2NC1=O` here?
Answer: The IC50 was 880 nM.

Question: With `COc1ccc(S(=O)(=O)Nc2ccc3c(c2)CN(C)C(=O)N3)cc1` as the compound, how does the IC50 [1] read?
Answer: The IC50 was 880 nM.

Question: Which IC50 [1] does the source give for `Cc1ccccc1S(=O)(=O)Nc1ccc2c(c1)CN(C)C(=O)N2` here?
Answer: Its IC50 is 220 nM.

Question: With `CN1Cc2cc(S(=O)(=O)N3CCCC3)ccc2NC1=O` as the compound, how does the IC50 [1] read?
Answer: The IC50 was 4800 nM.

Question: With `CN1Cc2cc(NS(=O)(=O)c3ccccc3F)ccc2NC1=O` as the compound, how does the IC50 [1] read?
Answer: The IC50 was 360 nM.

Question: For `CCNS(=O)(=O)c1ccc2c(c1)CN(C)C(=O)N2`, which IC50 [1] is on record?
Answer: The IC50 was 1900 nM.

Question: For `CN1Cc2cc(NS(=O)(=O)c3ccc(C#N)cc3)ccc2NC1=O`, which IC50 [1] is on record?
Answer: The IC50 was 2300 nM.

Question: With `CN1Cc2cc(NS(=O)(=O)c3ccccc3C(F)(F)F)ccc2NC1=O` as the compound, how does the IC50 [1] read?
Answer: Its IC50 is 470 nM.

Question: Which IC50 [1] does the source give for `CN1Cc2cc(NS(=O)(=O)c3ccc(F)cc3Cl)ccc2NC1=O` here?
Answer: The IC50 was 180 nM.

Question: With `COc1cccc(S(=O)(=O)Nc2ccc3c(c2)CN(C)C(=O)N3)c1` as the compound, how does the IC50 [1] read?
Answer: The IC50 was 730 nM.
